Measured values gathered from unrelated publications.
Protocols differ between the studies behind these lines.
Target: Serine/threonine-protein kinase WNK3 (WNK3, Homo sapiens, UniProt Q9BYP7)

For N[C@H]1CCN(c2nccc(-c3cnn4ncccc34)n2)C1, the remaining binding was 90% (binding; 1 µM).
With CNC(=O)[C@@H]1CC[C@@H](n2c(-c3ccc4cnccc4c3)nc3ccc(C(=O)NCc4cccc(C(N)=O)c4)cc32)C1 the remaining binding was 100% (binding; competition with immobilised ligand; 1 µM).
For CN(CCCC(F)(F)F)c1nccc(-c2cnn3ncccc23)n1, the remaining binding was 100% (binding; 1 µM).
The remaining binding of Cc1cnc(Nc2ccc(C(=O)N3CCC(N4CCCC4)CC3)cc2)nc1-c1cc2ccccc2s1 is reported as 100% (binding; competition with immobilised ligand; 1 µM).
CN(c1ccnc(CNc2nc(Nc3ccc4c(c3)CC(=O)N4)ncc2C(F)(F)F)n1)S(C)(=O)=O has a remaining binding of 79% (cell-free assay; competition with immobilised ligand; 1 µM).
FC(F)(F)Oc1cccc(-c2cnc3ccc(-c4ccncc4)nn23)c1 gave a remaining binding of 77% (binding; competition with immobilised ligand; 5 µM).
For C=CC(=O)N1CCC(C(=O)NCC(=O)N2CCN(c3nc(-c4cnc(N)nc4C(F)F)nc(N4CCOCC4)n3)CC2)CC1, the remaining binding was 96% (binding; competition with immobilised ligand; 1 µM).
O=C(c1ccc(Nc2ncc(Cl)c(-c3cc4ccccc4s3)n2)cc1)N1CCC(N2CCCC2)CC1 has a remaining binding of 100% (binding; competition with immobilised ligand; 1 µM).
COc1ncc2cc3ccccc3nc2c1C#N gave a remaining binding of 96% (cell-free assay; competition with immobilised ligand; 5 µM).
For CCC(=O)N[C@H]1CC[C@@H](C(=O)N(C)c2ccc(-c3nc4ccccc4o3)cc2)C1, the remaining binding was 92% (cell-free assay; competition with immobilised ligand; 1 µM).
c1cncc(-c2cccc(Nc3nccc(NC4CCCCC4)n3)c2)c1 gave a remaining binding of 94% (binding; competition with immobilised ligand; 10 µM).
With O=S(=O)(NC1CCC(c2cc(F)ccc2F)(S(=O)(=O)c2ccc(Cl)cc2)CC1)C(F)(F)F (stereo not shown) the remaining binding was 100% (cell-free assay; competition with immobilised ligand; 1 µM).
For c1cnn2ncc(-c3ccnc(N4CCC45COC5)n3)c2c1, the remaining binding was 68% (binding; 1 µM).
The remaining binding of Cn1cc(Cl)c2c(Oc3c(F)cc(Nc4cc(Cl)nc(N)n4)cc3F)ccnc21 is reported as 95% (cell-free assay; competition with immobilised ligand; 0.1 µM).
O=C(Nc1c[nH]nc1C(=O)NC1CCNCC1)c1cc(F)cc(F)c1 has a remaining binding of 100% (binding; competition with immobilised ligand; 1 µM).
COc1cnc(Nc2cccc(S(N)(=O)=O)c2)nc1N1CCN(c2ccccc2)CC1 gave a remaining binding of 97% (binding; competition with immobilised ligand; 1 µM).
The remaining binding of CN(c1nccc(-c2cnn3ncccc23)n1)C1CC1 is reported as 100% (binding; 1 µM).
O=C(NCCCN1CCOCC1)c1ccc(Nc2nccc(-c3cc4ccccc4s3)n2)cc1 gave a remaining binding of 100% (binding; competition with immobilised ligand; 1 µM).
The remaining binding of Cc1c[nH]c2nccc(Oc3c(F)cc(Nc4cc(Cl)nc(N)n4)cc3F)c12 is reported as 90% (cell-free assay; competition with immobilised ligand; 0.1 µM).
C[C@H]1CCN(c2nccc(-c3cnn4ncccc34)n2)C1 has a remaining binding of 98% (binding; 1 µM).
CO[C@@H](C)c1c(Nc2ccc([C@H](N(C)C(=O)C3CCS(=O)(=O)CC3)C(F)(F)F)cc2)cnc2cc(Cl)nn12 gave a remaining binding of 95% (cell-free assay; competition with immobilised ligand; 1 µM).
With COc1ccnn2ncc(-c3ccnc(N(C)C)n3)c12 the remaining binding was 92% (binding; 1 µM).
